Bounds are passed on as bounds.

Sodium-dependent serotonin transporter, sequence (P31652 whole entry): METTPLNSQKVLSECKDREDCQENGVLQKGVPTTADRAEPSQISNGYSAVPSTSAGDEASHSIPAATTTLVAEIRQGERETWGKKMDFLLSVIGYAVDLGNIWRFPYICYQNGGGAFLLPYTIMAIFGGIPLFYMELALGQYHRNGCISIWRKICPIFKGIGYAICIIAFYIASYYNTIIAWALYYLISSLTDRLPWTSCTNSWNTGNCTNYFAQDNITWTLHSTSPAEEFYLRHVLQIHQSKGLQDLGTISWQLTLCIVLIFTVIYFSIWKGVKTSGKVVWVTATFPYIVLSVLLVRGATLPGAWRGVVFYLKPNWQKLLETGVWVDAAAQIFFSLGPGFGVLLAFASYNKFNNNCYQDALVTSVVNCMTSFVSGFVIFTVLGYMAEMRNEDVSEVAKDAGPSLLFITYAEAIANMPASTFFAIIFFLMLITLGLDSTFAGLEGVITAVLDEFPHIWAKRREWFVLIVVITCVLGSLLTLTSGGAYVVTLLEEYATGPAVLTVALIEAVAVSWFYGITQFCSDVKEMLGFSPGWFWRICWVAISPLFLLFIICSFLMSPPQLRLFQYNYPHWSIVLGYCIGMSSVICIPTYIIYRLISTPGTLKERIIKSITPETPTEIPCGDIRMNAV

The first assay addresses T1, 5-hydroxytryptamine receptor 1A (Homo sapiens) (UniProt P08908).
T1 sequence (whole entry): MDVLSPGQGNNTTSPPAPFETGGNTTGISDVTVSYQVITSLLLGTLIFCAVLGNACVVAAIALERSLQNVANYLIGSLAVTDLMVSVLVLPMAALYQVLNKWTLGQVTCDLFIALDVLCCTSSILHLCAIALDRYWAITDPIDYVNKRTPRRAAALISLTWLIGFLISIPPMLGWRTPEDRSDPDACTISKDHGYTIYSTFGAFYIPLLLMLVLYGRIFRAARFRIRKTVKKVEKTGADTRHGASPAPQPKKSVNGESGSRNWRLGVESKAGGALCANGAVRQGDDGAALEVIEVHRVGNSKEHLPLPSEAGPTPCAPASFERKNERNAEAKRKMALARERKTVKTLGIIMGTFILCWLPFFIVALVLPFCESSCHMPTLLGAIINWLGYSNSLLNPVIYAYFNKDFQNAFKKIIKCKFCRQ
Compound `NCCc1c[nH]c2ccc(O)cc12` displayed an IA of 1.

Another assay addresses T1, 5-hydroxytryptamine receptor 1A (Homo sapiens). Put plainly: Intrinsic activity for human 5-hydroxytryptamine 1A receptor in [35S]GTP-gamma-S, assay. It is filed as functional. The method, boiled down:
(§1)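 [35S]GTPγS binding in recombinant cells with high receptor density expressing the human receptor. Ten-point half-log serial dilution gives the concentration–response. Intrinsic activity is expressed relative to the maximal response of the endogenous agonist 5-HT.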
As for `CN1CCN(c2cc3c(cc2Cl)CCN3C(=O)Nc2ccc(-c3ccncc3)c3ccccc23)CC1`, the IA was determined as 0.44.

Another assay shares this target. Put plainly: Intrinsic activity for human 5-hydroxytryptamine 1A receptor in [35S]GTP-gamma-S, assay; […]. It is filed as functional. The essentials: as §1
Take `Cc1ccc2c(OCCN3CCN(Cc4cccc5cc[nH]c45)CC3)cccc2n1`: the IA was 0.

As for `Cc1ccc2c(OCCN3CCN(Cc4cccc5[nH]cnc45)CC3)cccc2n1`, the IA came out at 0.

The next assay deals with T2, 5-hydroxytryptamine receptor 1D (Homo sapiens, UniProt P28221).
T2 sequence (P28221 whole entry): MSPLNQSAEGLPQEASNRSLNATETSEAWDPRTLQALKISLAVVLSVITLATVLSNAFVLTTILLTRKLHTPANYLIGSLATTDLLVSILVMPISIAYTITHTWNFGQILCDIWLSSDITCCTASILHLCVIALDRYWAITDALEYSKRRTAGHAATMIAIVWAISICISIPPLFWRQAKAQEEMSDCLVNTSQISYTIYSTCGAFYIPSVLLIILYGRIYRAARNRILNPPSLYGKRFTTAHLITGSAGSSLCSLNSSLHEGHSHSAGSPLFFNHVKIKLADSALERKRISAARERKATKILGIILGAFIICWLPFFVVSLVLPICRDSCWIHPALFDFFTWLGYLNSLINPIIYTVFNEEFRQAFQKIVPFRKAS
For `NCCc1c[nH]c2ccc(O)cc12`, the IA amounted to 1.

For another assay, the target named is T3, 5-hydroxytryptamine receptor 1B (Homo sapiens, UniProt P28222). Nature of the assay: Intrinsic activity for human 5-hydroxytryptamine 1B receptor in [35S]GTP-gamma-S, assay. It is filed as functional. The method, boiled down: as §1
T3 sequence (P28222 whole entry): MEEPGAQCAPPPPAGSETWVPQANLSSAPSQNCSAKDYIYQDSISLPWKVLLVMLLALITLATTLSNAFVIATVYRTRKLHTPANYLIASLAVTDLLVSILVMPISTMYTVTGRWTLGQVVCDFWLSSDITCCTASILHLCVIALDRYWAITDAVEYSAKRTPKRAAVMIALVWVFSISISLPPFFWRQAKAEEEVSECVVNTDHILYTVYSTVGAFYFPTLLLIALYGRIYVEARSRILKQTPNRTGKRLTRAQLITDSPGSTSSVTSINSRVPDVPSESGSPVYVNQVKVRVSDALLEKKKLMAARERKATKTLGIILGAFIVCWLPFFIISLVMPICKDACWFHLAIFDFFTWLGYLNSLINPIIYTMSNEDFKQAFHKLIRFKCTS
In turn, `COc1ccc(NC(=O)c2ccc(-c3ccc(-c4noc(C)n4)cc3C)cc2)cc1N1CCN(C)CC1` yielded an IA of 0.47.

Turning to `Cc1ccc2c(OCCN3CCN(Cc4cccc5cc[nH]c45)CC3)cccc2n1`, the IA was 0.1.

`Cc1ccc2c(OCCN3CCN(Cc4cccc5[nH]cnc45)CC3)cccc2n1`: the IA came out at 0.3.

In a further assay the target is T2, 5-hydroxytryptamine receptor 1D. Put plainly: Intrinsic activity for human 5-hydroxytryptamine 1D receptor in [35S]GTP-gamma-S, assay. The format is functional. The essentials: as §1
`COc1ccc(NC(=O)c2ccc(-c3ccc(-c4noc(C)n4)cc3C)cc2)cc1N1CCN(C)CC1` displayed an IA of 0.86.

As for `Cc1ccc2c(OCCN3CCN(Cc4cccc5cc[nH]c45)CC3)cccc2n1`, the IA came to 0.5.

In turn, `Cc1ccc2c(OCCN3CCN(Cc4cccc5[nH]cnc45)CC3)cccc2n1` came in with an IA of 0.5.

For the next assay, the target named is Serotonin 1 receptors; 5-HT1B & 5-HT1D (Homo sapiens) (UniProt P28222+P28221). Nature of the assay: Selectivity for human 5-hydroxytryptamine 1D receptor over 5-hydroxytryptamine 1B receptor. The format is protein assay.
`Cc1ccc2c(OCCN3CCN(Cc4ccc5[nH]ccc5c4)CC3)cccc2n1` displayed a Selectivity of 50.

Consider `Cc1ccc2c(OCCN3CCN(Cc4ccc5c(c4)NC(=O)CO5)CC3)cccc2n1`, for which the Selectivity was determined as 10.

For `Cc1ccc2c(OCCN3CCN(Cc4ccc(F)c([N+](=O)[O-])c4)CC3)cccc2n1`, the Selectivity was determined as 32.

With `Cc1ccc2c(OCCN3CCN(Cc4cc(Cl)ccc4Cl)CC3)cccc2n1`, the Selectivity came to 158.

`Cc1ccc2c(OCCN3CCN(Cc4cccc5ncncc45)CC3)cccc2n1` returned a Selectivity of 126.

The compound `Cc1ccc2c(OCCN3CCN(Cc4cccc5ncccc45)CC3)cccc2n1` yielded a Selectivity of 100.

Compound `Cc1ccc2c(OCCN3CCN(Cc4ccc(C)c([N+](=O)[O-])c4)CC3)cccc2n1` gave a Selectivity of 40.

For the compound `COc1ccc(CN2CCN(CCOc3cccc4nc(C)ccc34)CC2)cc1[N+](=O)[O-]`, the Selectivity stood at 16.

`Cc1ccc2c(OCCN3CCN(Cc4cccc5cc[nH]c45)CC3)cccc2n1` had a Selectivity of 126.

`Cc1ccc2c(OCCN3CCN(Cc4ccc(O)c([N+](=O)[O-])c4)CC3)cccc2n1` showed a Selectivity of 40.

As to `Cc1ccc2c(OCCN3CCN(Cc4ccc(Cl)c([N+](=O)[O-])c4)CC3)cccc2n1`, the Selectivity was found to be 40.

The compound `Cc1ccc2c(OCCN3CCN(Cc4cccc5[nH]cnc45)CC3)cccc2n1` displayed a Selectivity of 251.

Turning to `Cc1ccc2c(OCCN3CCN(Cc4ccc(O)c(N)c4)CC3)cccc2n1`, the Selectivity came to 158.

On to `Cc1ccc2c(OCCN3CCN(Cc4ccc(Cl)c(Cl)c4)CC3)cccc2n1`, for which the Selectivity came to 1.

The target in the next assay is Sodium-dependent serotonin transporter (Rattus norvegicus, UniProt P31652). Nature of the assay: Inhibition of [3H]5-HT binding to serotonin transporter in rat cortical synaptosomes. It is filed as subcellular, Brain. The essentials:
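Radioligand binding to serotonin transporter in rat cortical synaptosomes. Each determination lies within 0.3 log units of the mean.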
Turning to `Cc1ccc2c(OCCN3CCN(Cc4ccc5c(c4)NC(=O)CO5)CC3)cccc2n1`, affinity was put at a Ki of 25.1 nM.

Consider `Cc1ccc2c(OCCN3CCN(Cc4ccc(F)c([N+](=O)[O-])c4)CC3)cccc2n1`, for which the affinity, expressed as Ki, was 316 nM.

In turn, `Cc1ccc2c(OCCN3CCN(Cc4cc(Cl)ccc4Cl)CC3)cccc2n1` gave a Ki of 1260 nM.

`Cc1ccc2c(OCCN3CCN(Cc4c(Cl)cccc4Cl)CC3)cccc2n1` gave a Ki of 1260 nM.

In the case of `Cc1ccc2c(OCCN3CCN(Cc4ccc(C)c([N+](=O)[O-])c4)CC3)cccc2n1`, affinity was put at a Ki of 50.1 nM.

With `Cc1ccc2c(OCCN3CCN(Cc4cccc5cc[nH]c45)CC3)cccc2n1`, the affinity corresponds to a Ki of 398 nM.

Turning to `Cc1ccc2c(OCCN3CCN(Cc4ccc(O)c([N+](=O)[O-])c4)CC3)cccc2n1`, the Ki is 1000 nM.

The compound `Cc1ccc2c(OCCN3CCN(Cc4ccc(Cl)c([N+](=O)[O-])c4)CC3)cccc2n1` gave a Ki of 200 nM.

Compound `Cc1ccc2c(OCCN3CCN(Cc4cccc5[nH]cnc45)CC3)cccc2n1` had a Ki of 794 nM.

Compound `Cc1ccc2c(OCCN3CCN(Cc4ccc(Cl)c(Cl)c4)CC3)cccc2n1` showed a Ki of 501 nM.

In the next assay the target is T4, 5-hydroxytryptamine receptor 1A (Homo sapiens, UniProt P08908).
T4 sequence (P08908 whole entry): T1 sequence (whole entry)
Nature of the assay: Displacement of [3H]WAY-100635 from human 5-hydroxytryptamine 1A receptor expressed in CHO cells. The format is cell-based. The method, boiled down: (§2)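 Radioligand displacement binding on membranes of cloned human receptors. Each determination lies within 0.3 log units of the mean.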
`Cc1ccc2c(OCCN3CCN(Cc4ccc5[nH]ccc5c4)CC3)cccc2n1` gave a Ki of 1000 nM.

Regarding `Cc1ccc2c(OCCN3CCN(Cc4ccc5c(c4)NC(=O)CO5)CC3)cccc2n1`, the Ki is 63.1 nM.

`Cc1ccc2c(OCCN3CCN(Cc4ccc(F)c([N+](=O)[O-])c4)CC3)cccc2n1` had a Ki of 501 nM.

Regarding `Cc1ccc2c(OCCN3CCN(Cc4cc(Cl)ccc4Cl)CC3)cccc2n1`, the affinity, expressed as Ki, was 79.4 nM.

The compound `Cc1ccc2c(OCCN3CCN(Cc4c(Cl)cccc4Cl)CC3)cccc2n1` had a Ki of more than 10000 nM.

Take `Cc1ccc2c(OCCN3CCN(Cc4cccc5ncncc45)CC3)cccc2n1`: the Ki was 398 nM.

The compound `Cc1ccc2c(OCCN3CCN(Cc4cccc5ncccc45)CC3)cccc2n1` gave a Ki of 398 nM.

Compound `Cc1ccc2c(OCCN3CCN(Cc4ccc(C)c([N+](=O)[O-])c4)CC3)cccc2n1` gave a Ki of 39.8 nM.

With `COc1ccc(CN2CCN(CCOc3cccc4nc(C)ccc34)CC2)cc1[N+](=O)[O-]`, the affinity corresponds to a Ki of 398 nM.

In turn, `Cc1ccc2c(OCCN3CCN(Cc4cccc5cc[nH]c45)CC3)cccc2n1` showed a Ki of 398 nM.

In turn, `Cc1ccc2c(OCCN3CCN(Cc4ccc(O)c([N+](=O)[O-])c4)CC3)cccc2n1` gave a Ki of 794 nM.

The compound `Cc1ccc2c(OCCN3CCN(Cc4ccc(Cl)c([N+](=O)[O-])c4)CC3)cccc2n1` gave a Ki of 63.1 nM.

In turn, `Cc1ccc2c(OCCN3CCN(Cc4cccc5[nH]cnc45)CC3)cccc2n1` had a Ki of 158 nM.

`Cc1ccc2c(OCCN3CCN(Cc4ccc(O)c(N)c4)CC3)cccc2n1`: the Ki is more than 1260 nM.

In turn, `Cc1ccc2c(OCCN3CCN(Cc4ccc(Cl)c(Cl)c4)CC3)cccc2n1` had a Ki of more than 10000 nM.

In another assay the target is T2, 5-hydroxytryptamine receptor 1D. Nature of the assay: Displacement of [3H]5-HT from human 5-hydroxytryptamine 1D receptor expressed in CHO cells. The format is cell-based. The method, boiled down: as §2
`Cc1ccc2c(OCCN3CCN(Cc4ccc5[nH]ccc5c4)CC3)cccc2n1` showed a Ki of 3.16 nM.

Regarding `Cc1ccc2c(OCCN3CCN(Cc4ccc5c(c4)NC(=O)CO5)CC3)cccc2n1`, the Ki was 10 nM.

Compound `Cc1ccc2c(OCCN3CCC(Cc4ccc5c(c4)NC(=O)CO5)CC3)cccc2n1` gave a Ki of 1.58 nM.

`Cc1ccc2c(OCCN3CCN(Cc4ccc(F)c([N+](=O)[O-])c4)CC3)cccc2n1`: the Ki is 7.94 nM.

In turn, `Cc1ccc2c(OCCN3CCN(Cc4cc(Cl)ccc4Cl)CC3)cccc2n1` gave a Ki of 3.98 nM.

On to `Cc1ccc2c(OCCN3CCN(Cc4c(Cl)cccc4Cl)CC3)cccc2n1`, for which the Ki was more than 10000 nM.

Consider `Cc1ccc2c(OCCN3CCN(Cc4cccc5ncncc45)CC3)cccc2n1`, for which the affinity corresponds to a Ki of 2.51 nM.

In turn, `Cc1ccc2c(OCCN3CCN(Cc4cccc5ncccc45)CC3)cccc2n1` had a Ki of 2.51 nM.

Consider `Cc1ccc2c(OCCN3CCN(Cc4ccc(C)c([N+](=O)[O-])c4)CC3)cccc2n1`, for which the Ki was 2 nM.

Take `COc1ccc(CN2CCN(CCOc3cccc4nc(C)ccc34)CC2)cc1[N+](=O)[O-]`: the Ki was 20 nM.

In turn, `Cc1ccc2c(OCCN3CCN(Cc4cccc5cc[nH]c45)CC3)cccc2n1` showed a Ki of 3.16 nM.

In the case of `Cc1ccc2c(OCCN3CCN(Cc4ccc(O)c([N+](=O)[O-])c4)CC3)cccc2n1`, affinity was put at a Ki of 10 nM.

The compound `Cc1ccc2c(OCCN3CCN(Cc4ccc(Cl)c([N+](=O)[O-])c4)CC3)cccc2n1` had a Ki of 5.01 nM.

For the compound `Cc1ccc2c(OCCN3CCN(Cc4cccc5[nH]cnc45)CC3)cccc2n1`, the affinity corresponds to a Ki of 0.251 nM.

`Cc1ccc2c(OCCN3CCN(Cc4ccc(O)c(N)c4)CC3)cccc2n1` had a Ki of 1.58 nM.

`Cc1ccc2c(OCCN3CCN(Cc4ccc(Cl)c(Cl)c4)CC3)cccc2n1`: the affinity corresponds to a Ki of 2510 nM.

The next assay concerns the target T3, 5-hydroxytryptamine receptor 1B.
`NCCc1c[nH]c2ccc(O)cc12` displayed an IA of 1.

Another assay has the same target. Put plainly: Displacement of [3H]5-HT from human 5-hydroxytryptamine 1B receptor expressed in CHO cells. The format is cell-based. The method, boiled down: as §2
Take `Cc1ccc2c(OCCN3CCN(Cc4ccc5[nH]ccc5c4)CC3)cccc2n1`: the affinity corresponds to a Ki of 158 nM.

For the compound `Cc1ccc2c(OCCN3CCN(Cc4ccc5c(c4)NC(=O)CO5)CC3)cccc2n1`, the Ki is 100 nM.

As for `Cc1ccc2c(OCCN3CCN(Cc4ccc(F)c([N+](=O)[O-])c4)CC3)cccc2n1`, the Ki was 251 nM.

As for `Cc1ccc2c(OCCN3CCN(Cc4cc(Cl)ccc4Cl)CC3)cccc2n1`, the Ki is 631 nM.

As to `Cc1ccc2c(OCCN3CCN(Cc4c(Cl)cccc4Cl)CC3)cccc2n1`, the Ki was more than 10000 nM.

The compound `Cc1ccc2c(OCCN3CCN(Cc4cccc5ncncc45)CC3)cccc2n1` showed a Ki of 316 nM.

The compound `Cc1ccc2c(OCCN3CCN(Cc4cccc5ncccc45)CC3)cccc2n1` had a Ki of 251 nM.

As for `Cc1ccc2c(OCCN3CCN(Cc4ccc(C)c([N+](=O)[O-])c4)CC3)cccc2n1`, the affinity, expressed as Ki, was 79.4 nM.

Regarding `COc1ccc(CN2CCN(CCOc3cccc4nc(C)ccc34)CC2)cc1[N+](=O)[O-]`, the affinity corresponds to a Ki of 316 nM.

As to `Cc1ccc2c(OCCN3CCN(Cc4cccc5cc[nH]c45)CC3)cccc2n1`, the Ki was 398 nM.

The compound `Cc1ccc2c(OCCN3CCN(Cc4ccc(O)c([N+](=O)[O-])c4)CC3)cccc2n1` showed a Ki of 398 nM.

Take `Cc1ccc2c(OCCN3CCN(Cc4ccc(Cl)c([N+](=O)[O-])c4)CC3)cccc2n1`: the Ki is 200 nM.

`Cc1ccc2c(OCCN3CCN(Cc4cccc5[nH]cnc45)CC3)cccc2n1` showed a Ki of 63.1 nM.

`Cc1ccc2c(OCCN3CCN(Cc4ccc(O)c(N)c4)CC3)cccc2n1`: affinity was put at a Ki of 251 nM.

`Cc1ccc2c(OCCN3CCN(Cc4ccc(Cl)c(Cl)c4)CC3)cccc2n1` gave an inhibitory constant (Ki) of 2000 nM.
